What was measured:
Brain [1] = test: Drug uptake in Kunming mouse brain […] iv ibuprofen administered as single dose by HPLC analysis relative to ibuprofen; assay type: ADME, organism-based; details: in vivo
Brain [2] = test: Drug uptake in Kunming mouse brain assessed as concentration efficiency […] iv ibuprofen administered as single dose by HPLC analysis relative to ibuprofen; assay type: ADME, organism-based; details: in vivo
[3] = Chemical stability of compound in phosphate buffer assessed as first order rate constant of disappearance of drug at pH 2.21 by HPLC analysis; assay type: physicochemical
Method in brief: (§1)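 Methanol solution of compound mixed into 4 ml phosphate buffer (pH 2.21, 5.86, 7.33 or 7.88), held at 37 °C; samples taken at 0, 1, 3, 6, 12, 24 h and analysed by reverse-phase HPLC (methanol/water 70:30, pH 2.86, UV 219 nm). Pseudo-first-order Kdisapp from linear regression of ln peak area against time in hours; t1/2 derived from it.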

[4] = Chemical stability of compound in phosphate buffer assessed as first order rate constant of disappearance of drug at pH 5.86 by HPLC analysis; assay type: physicochemical; method in brief: as §1
[5] = Chemical stability of compound in phosphate buffer assessed as first order rate constant of disappearance of drug at pH 7.33 by HPLC analysis; assay type: physicochemical; method in brief: as §1
[6] = Chemical stability of compound in phosphate buffer assessed as first order rate constant of disappearance of drug at pH 7.88 by HPLC analysis; assay type: physicochemical; method in brief: as §1
[7] = Chemical stability of compound in phosphate buffer assessed as half life at pH 2.21 by HPLC analysis; assay type: physicochemical; method in brief: as §1
[8] = Chemical stability of compound in phosphate buffer assessed as half life at pH 5.86 by HPLC analysis; assay type: physicochemical; method in brief: as §1
[9] = Chemical stability of compound in phosphate buffer assessed as half life at pH 7.33 by HPLC analysis; assay type: physicochemical; method in brief: as §1
[10] = Chemical stability of compound in phosphate buffer assessed as half life at pH 7.88 by HPLC analysis; assay type: physicochemical; method in brief: as §1
[11] = Metabolic stability in mouse plasma assessed as first order rate constant of disappearance of drug by HPLC analysis; assay type: ADME, cell-free
Method in brief: (§2)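 Incubation in mouse plasma extract or brain homogenate at 37 °C; remaining compound measured by HPLC (UV 219 nm). Pseudo-first-order Kdisapp from linear regression of ln peak area against time in minutes; half-life derived from it.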

Brain [12] = test: Metabolic stability in mouse brain assessed as first order rate constant of disappearance of drug by HPLC analysis; assay type: ADME, tissue-based; method in brief: as §2
[13] = Metabolic stability in mouse plasma assessed as compound half life by HPLC analysis; assay type: ADME, cell-free; method in brief: as §2
[14] = Metabolic stability in mouse brain assessed as compound half life by HPLC analysis; assay type: ADME, tissue-based; method in brief: as §2
Brain [15] = test: AUC (0 to t) in Kunming mouse brain […] iv ibuprofen administered as single dose by HPLC analysis; assay type: ADME, organism-based; details: in vivo
[16] = AUC (0 to t) in Kunming mouse blood at 48 mmol/g, iv administered as single dose by HPLC analysis; assay type: ADME, organism-based
[17] = Mean residence time in Kunming mouse blood at 48 mmol/g, iv administered as single dose by HPLC analysis; assay type: ADME, organism-based
[18] = Cmax in Kunming mouse blood at 48 mmol/g, iv administered as single dose by HPLC analysis; assay type: ADME, organism-based; parameters: dose 48 mmol/g, route intravenous
[19] = Tmax in Kunming mouse blood at 48 mmol/g, iv administered as single dose by HPLC analysis; assay type: ADME, organism-based
Brain [20] = test: AUC (0 to t) in Kunming mouse brain at 48 mmol/g, iv administered as single dose by HPLC analysis; assay type: ADME, organism-based; details: in vivo
[21] = Cmax in Kunming mouse brain at 48 mmol/g, iv administered as single dose by HPLC analysis; assay type: ADME, organism-based; parameters: dose 48 mmol/g, route intravenous
[22] = Tmax in Kunming mouse brain at 48 mmol/g, iv administered as single dose by HPLC analysis; assay type: ADME, organism-based

`C/C(=C(\CCOC(=O)C(C)c1ccc(CC(C)C)cc1)SSCc1ccccc1)N(C=O)CC(=O)OCC(OC(=O)C(C)c1ccc(CC(C)C)cc1)C1OC(=O)C(O)=C1O` (configuration not stated) showed a Ratio (Brain [1]) of 4.072, a Ratio (Brain [2]) of 7.461 and a K [3] of 1.29 ×10⁻² /hr. It also gave a K [4] of 2.89 ×10⁻² /hr, a K [5] of 4.27 ×10⁻² /hr and a K [6] of 6.87 ×10⁻² /hr. For the same compound, the half-life [7] was 53.9 h, the half-life [8] was 23.9 h and the half-life [9] was 16.2 h. The half-life [10] was 10.1 h, the k el [11] was 0.000307 s⁻¹ and the K (Brain [12]) was 5.46 ×10⁻² /min. For the same compound, the half-life [13] was 0.463 h, the half-life [14] was 0.212 h and the AUCt (Brain [15]) was 7557.692 µg·min/g.

In the case of `CC(C)Cc1ccc(C(C)C(=O)OCC(OC(=O)C(C)c2ccc(CC(C)C)cc2)C2OC(=O)C(O)=C2O)cc1` (configuration not stated), the Ratio (Brain [1]) is reported as 3.516, the Ratio (Brain [2]) is reported as 4.965 and the K [3] is reported as 1.76 ×10⁻² /hr. It also gave a K [4] of 3.66 ×10⁻² /hr, a K [5] of 5.58 ×10⁻² /hr and a K [6] of 8.65 ×10⁻² /hr. The half-life [7] was 39.5 h, the half-life [8] was 18.9 h and the half-life [9] was 12.4 h. It also gave a half-life [10] of 8.1 h, a k el [11] of 0.000262 s⁻¹ and a K (Brain [12]) of 2.48 ×10⁻² /min. For the same compound, the half-life [13] was 0.737 h, the half-life [14] was 0.465 h and the AUCt (Brain [15]) was 6526.7422 µg·min/g.

In the case of `CC(C)Cc1ccc(C(C)C(=O)O)cc1` (configuration not stated) [IBUPROFEN], the AUC(0-t) [16] is reported as 56800 ng·h/mL, the MRT [17] is reported as 78.9 h and the Cmax [18] is reported as 28400 ng/mL. It also gave a Tmax [19] of 6.67 min, an AUCt (Brain [20]) of 1856.215 µg·min/g and a Cmax [21] of 10700 ng/g. For the same compound, the Tmax [22] was 0.417 h.

In the case of `CC(C)Cc1ccc(C(C)C(=O)OCC(O)C2OC(=O)C(O)=C2O)cc1` (configuration not stated), the Ratio (Brain [1]) is reported as 2.03, the Ratio (Brain [2]) is reported as 2.619 and the K [3] is reported as 1.73 ×10⁻² /hr. The K [4] was 3.76 ×10⁻² /hr, the K [5] was 4.67 ×10⁻² /hr and the K [6] was 8.42 ×10⁻² /hr. The half-life [7] was 40.1 h, the half-life [8] was 18.4 h and the half-life [9] was 14.8 h. For the same compound, the half-life [10] was 8.2 h, the k el [11] was 0.000248 s⁻¹ and the K (Brain [12]) was 3.46 ×10⁻² /min. The half-life [13] was 0.777 h, the half-life [14] was 0.335 h and the AUCt (Brain [15]) was 3767.9842 µg·min/g.

Compound `CC(C)Cc1ccc(C(C)C(=O)OC(CO)C2OC(=O)C(O)=C2O)cc1` (configuration not stated) has a Ratio (Brain [1]) of 2.254, a Ratio (Brain [2]) of 4.194 and a K [3] of 1.61 ×10⁻² /hr. It also gave a K [4] of 3.36 ×10⁻² /hr, a K [5] of 4.3 ×10⁻² /hr and a K [6] of 7.15 ×10⁻² /hr. The half-life [7] was 43 h, the half-life [8] was 20.6 h and the half-life [9] was 16.1 h. For the same compound, the half-life [10] was 9.7 h, the k el [11] was 0.000225 s⁻¹ and the K (Brain [12]) was 4.16 ×10⁻² /min. It also gave a half-life [13] of 0.857 h, a half-life [14] of 0.278 h and an AUCt (Brain [15]) of 4183.3895 µg·min/g.

— ChEMBL document CHEMBL3286298 (Eur J Med Chem, 2014)
